Test results from PMC5013402 (BMJ Open Diabetes Research & Care, 2016).
Where two headings read alike, the source gives them in different places. Marks after values point to notes of the source that are not given here.

What was measured:
[1] = assay type: in vivo, human (patients with type 1 or type 2 diabetes); conditions: serum, mean (SD), n=19
Summary of the method: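 Patients arrived fasting, with the morning prandial dose withheld; basal insulin or oral agents were taken as usual. Each inhaled their current individualized dose (range 15–90 units), then drank a standardized 540 kcal/67.5 g carbohydrate liquid meal. Serum was sampled at −30, 0, 5, 10, 15, 20, 30, 45, 60, 90, 120, 180 and 240 min. The challenge was repeated ≥15 to ≤45 days after symptom resolution, each patient serving as own control. Descriptive statistics.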

[2] = cited from earlier work; for Terminal clearance half-life from the lung: delivered as Technosphere inhaled insulin
[3] = after subcutaneous injection; cited from earlier work

Molecule	Terminal clearance half-life from the lung [2]	Duration of action [3]	Time to maximum concentration [3]	further results
O=C(O)/C=C/C(=O)NCCCC[C@@H]1NC(=O)[C@H](CCCCNC(=O)/C=C/C(=O)O)NC1=O [FDKP, fumaryl diketopiperazine]	~1 h			FDKP tmax ([1]; during URTI): 15.8 (26.2)† min; FDKP t½ ([1]; during URTI): 163.2 (35.5)† min; FDKP tmax ([1]; post-URTI): 15.5 (14.8)† min; FDKP t½ ([1]; post-URTI): 174.8 (79.0)† min; Excretion ([2]; after inhalation of Technosphere inhaled insulin): excreted unchanged in the urine
insulin aspart		3 to 5 h	50 to 120 min	
insulin lispro		3 to 5 h	50 to 120 min	
insulin: recombinant human insulin delivered as Technosphere inhaled insulin	~1 h			
regular human insulin: regular human insulin given by subcutaneous injection		5 to 8 h	80 to 120 min	
